Measurements: ChEMBL document CHEMBL4689842, “EUbOPEN Chemogenomics Library wave 1” (2021)
Where “and” joins values, the source holds several entries; their conditions need not be identical. Equal values may be shown once.

System: U2OS
Assay: Multiplex assay against U2OS
Type: toxicity, cell-based
Conditions: human
Procedure, shortened: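 Cells were classed with CellPathfinder machine-learning gating, first as Hoechst high-intensity objects or normal cells, then (normal cells) as healthy, pyknosed or fragmented nuclei, and finally (pyknosed cells) as mitotic or apoptotic. Staining of live cells at seeding used Hoechst33342, BioTracker Green Microtubule Cytoskeleton Dye, MitoTracker Red and Annexin V Alexa Fluor 680, with imaging on a CQ1 microscope at 37°C and 5% CO2 after compound addition. Tubulin, mitochondrial-mass and membrane-permeability phenotypes are per cents of healthy-nucleus cells.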

[1] = 12 h, 1 µM, compound concentration 1 uM, replicate 1
[2] = 12 h, 1 µM, compound concentration 1 uM, replicate 2
[3] = 12 h, 10 µM, compound concentration 10 uM, replicate 1
[4] = 12 h, 10 µM, compound concentration 10 uM, replicate 2
[5] = 24 h, 1 µM, compound concentration 1 uM, replicate 1
[6] = 24 h, 1 µM, compound concentration 1 uM, replicate 2
[7] = 24 h, 10 µM, compound concentration 10 uM, replicate 1
[8] = 24 h, 10 µM, compound concentration 10 uM, replicate 2

CNC(=O)c1ccc(Nc2ncc(C(F)(F)F)c(NCc3nccnc3N(C)S(C)(=O)=O)n2)cc1 [DEFACTINIB]
Population Apoptotic (%) [1]: 22% and 66% | Population Healthy Nuclei (%) [1]: 90% and 65% | Population Hoechst High Intensity Objects (%) [1]: 4% and 6% | Population Membrane Permeable-Phenotype (%) [1]: 13% and 37% | Population Mitochondria Different-Phenotype (%) [1]: 27% and 15% | Population Mitotic Cells (%) [1]: 77% and 33% | Population Normal (%) [1]: 95% and 93% | Population Pyknosed Nuclei (%) [1]: 4% and 12% | Population Tubulin-Different-Phenotype (%) [1]: 21% and 36% | Total Cell Count [1]: 194 and 96 | Population Apoptotic (%) [2]: 25% and 42% | Population Fragmented Nuclei (%) [2]: 6% and 9% | Population Healthy Nuclei (%) [2]: 89% and 77% | Population Hoechst High Intensity Objects (%) [2]: 13% and 9% | Population Mitochondria Different-Phenotype (%) [2]: 28% and 16% | Population Mitotic Cells (%) [2]: 75% and 57% | Population Normal (%) [2]: 86% and 90% | Population Pyknosed Nuclei (%) [2]: 13% | Population Tubulin-Different-Phenotype (%) [2]: 24% | Total Cell Count [2]: 107 and 86 | Population Apoptotic (%) [3]: 64% and 37% | Population Fragmented Nuclei (%) [3]: 14% and 7% | Population Healthy Nuclei (%) [3]: 65% and 83% | Population Hoechst High Intensity Objects (%) [3]: 8% and 3% | Population Mitochondria Different-Phenotype (%) [3]: 13% and 25% | Population Mitotic Cells (%) [3]: 35% and 62% | Population Normal (%) [3]: 91% and 96% | Population Pyknosed Nuclei (%) [3]: 20% and 8% | Population Tubulin-Different-Phenotype (%) [3]: 32% and 24% | Total Cell Count [3]: 148 and 188 | Population Apoptotic (%) [4]: 33% and 28% | Population Healthy Nuclei (%) [4]: 44% and 80% | Population Hoechst High Intensity Objects (%) [4]: 30% and 18% | Population Membrane Permeable-Phenotype (%) [4]: 26% | Population Mitotic Cells (%) [4]: 66% and 71% | Population Normal (%) [4]: 69% and 81% | Population Pyknosed Nuclei (%) [4]: 10% | Population Tubulin-Different-Phenotype (%) [4]: 23% and 30% | Total Cell Count [4]: 166 and 106 | Population Apoptotic (%) [5]: 46% and 76% | Population Healthy Nuclei (%) [5]: 88% and 62% | Population Hoechst High Intensity Objects (%) [5]: 0% and 10% | Population Mitochondria Different-Phenotype (%) [5]: 29% and 32% | Population Mitotic Cells (%) [5]: 53% and 24% | Population Normal (%) [5]: 99% and 89% | Population Pyknosed Nuclei (%) [5]: 5% and 15% | Population Tubulin-Different-Phenotype (%) [5]: 30% and 46% | Total Cell Count [5]: 259 | Population Fragmented Nuclei (%) [6]: 7% and 20% | Population Healthy Nuclei (%) [6]: 90% and 57% | Population Hoechst High Intensity Objects (%) [6]: 9% and 7% | Population Mitochondria Different-Phenotype (%) [6]: 37% and 31% | Population Mitotic Cells (%) [6]: 100% and 34% | Population Normal (%) [6]: 90% and 92% | Population Tubulin-Different-Phenotype (%) [6]: 29% and 36% | Total Cell Count [6]: 129 and 90 | Population Apoptotic (%) [7]: 68% and 42% | Population Healthy Nuclei (%) [7]: 51% and 88% | Population Mitochondria Different-Phenotype (%) [7]: 28% and 32% | Population Mitotic Cells (%) [7]: 31% and 57% | Population Normal (%) [7]: 89% and 97% | Population Tubulin-Different-Phenotype (%) [7]: 40% and 26% | Total Cell Count [7]: 139 and 241 | Population Apoptotic (%) [8]: 40% and 20% | Population Hoechst High Intensity Objects (%) [8]: 27% and 11% | Population Membrane Permeable-Phenotype (%) [8]: 25% and 17% | Population Mitochondria Different-Phenotype (%) [8]: 37% and 38% | Population Mitotic Cells (%) [8]: 59% and 80% | Population Normal (%) [8]: 72% and 88% | Population Tubulin-Different-Phenotype (%) [8]: 34% and 28% | Total Cell Count [8]: 163 and 126
